# Screening results (PubChem BioAssay)
# In the library only some 3% were active in any assay of this set; here they are far more common.
# Myeloid diff MLP = induction of myeloid progenitor differentiation, primary screen, cell-based, flow cytometry, MLPCN library. ER-HoxA9 myeloid progenitors, lysozyme-GFP differentiation. calls only at 10 µM. 1% of 360,000 active;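 active means normalized GFP-positive differentiation at or above the plate's own cutoff, the solvent-only control mean plus 3 SD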;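 further: cells exposed to compound for four days before flow analysis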
# SENP1 FRET inh = human SENP1 catalytic domain inhibitors, primary screen, biochemical, FRET, uHTS | AID 624204, 2012 | 0.21% of 360,000 active | Sentrin-specific protease 1 (Homo sapiens), Q9P0U3 | recombinant SENP1 catalytic domain, CyPet-SUMO1-YPet FRET cleavage | inhibition, % at 10 µM;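 active means inhibition at least 30% at 10 µM, raw YFP signal under a set limit, fluorescence ratio 0.5 to 1.5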;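 further: 0% = enzyme with DMSO and 100% = no enzyme wells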
#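 Compound: 10 µM single point, 0.5% DMSO; Test system: hSENP1 catalytic domain, recombinant; Timing: 50 min reaction at room temperature; Technique: FRET, CFP and YFP emission; Control set: no-enzyme wells low, DMSO-plus-enzyme wells high control.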
# H9c2 protect = cardioprotection against H2O2-induced cell death, primary screen, uHTS, H9c2 cells, ATPLite luminescence | protection from H2O2 cell death, % at 20 µM | 0.63% of 360,000 active | H9c2 cardiomyocytes, H2O2 injury protection, 2 h | AID 588492, 2011;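 active means compounds giving at least 50% protection of heart cells from peroxide-induced death in the single-dose screen, raw or plate-pattern-corrected value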;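 further: 0% = DMSO wells with peroxide and 100% = DMSO wells without peroxide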
# Pemphigus Ab inh = inhibitors of pemphigus antibody binding to DSG3, primary screen, biochemical, bead-based, flow cytometry, scFv-GFP | 0.48% of 310,000 active | DSG3-coupled beads, scFv-anti-DSG3-GFP binding; hits give low values | AID 588358, 2011 | binding (percent of control), % at 10 µM | Desmoglein-3 (Homo sapiens), P32926;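 active means binding more than 3 SD below its plate's average and above zero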;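 further: hits lower antibody fragment binding to DSG3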
# Target sequence (P32926 whole entry, looked up, the tested form may be a part): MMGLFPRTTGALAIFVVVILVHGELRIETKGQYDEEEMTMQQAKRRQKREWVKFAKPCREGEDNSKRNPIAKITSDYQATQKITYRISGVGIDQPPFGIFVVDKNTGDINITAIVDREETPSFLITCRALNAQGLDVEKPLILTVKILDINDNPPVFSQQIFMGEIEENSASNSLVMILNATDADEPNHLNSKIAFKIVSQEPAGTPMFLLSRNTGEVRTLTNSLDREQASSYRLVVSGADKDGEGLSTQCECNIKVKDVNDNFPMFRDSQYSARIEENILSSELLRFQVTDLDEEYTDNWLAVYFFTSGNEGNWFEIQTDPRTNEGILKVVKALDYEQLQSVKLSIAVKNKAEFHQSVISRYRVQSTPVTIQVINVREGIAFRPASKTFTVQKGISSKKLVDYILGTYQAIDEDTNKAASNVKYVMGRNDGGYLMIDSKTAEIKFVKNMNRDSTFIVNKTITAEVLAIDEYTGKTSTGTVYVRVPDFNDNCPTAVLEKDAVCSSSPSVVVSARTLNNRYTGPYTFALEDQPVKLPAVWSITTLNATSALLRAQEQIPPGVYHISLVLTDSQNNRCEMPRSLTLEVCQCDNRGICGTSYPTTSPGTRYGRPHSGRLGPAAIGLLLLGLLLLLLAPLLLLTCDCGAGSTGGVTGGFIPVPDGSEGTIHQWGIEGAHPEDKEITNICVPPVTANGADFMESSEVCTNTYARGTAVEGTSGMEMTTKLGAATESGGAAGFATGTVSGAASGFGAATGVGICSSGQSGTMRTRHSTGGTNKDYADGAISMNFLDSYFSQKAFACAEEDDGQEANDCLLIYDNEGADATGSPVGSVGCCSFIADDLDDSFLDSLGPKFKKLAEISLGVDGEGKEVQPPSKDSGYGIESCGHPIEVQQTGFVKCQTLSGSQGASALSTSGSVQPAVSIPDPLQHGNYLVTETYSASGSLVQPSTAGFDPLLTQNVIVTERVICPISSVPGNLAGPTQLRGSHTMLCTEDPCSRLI
# HNF4A DNA FP = change in binding of human HNF4A to DNA, primary screen, biochemical, fluorescence polarization, FITC-DNA; 1 h; 0.3% of 360,000 active; activity change, % at 10 µM; Hepatocyte nuclear factor 4-alpha (Homo sapiens), P41235; in the data active means activity change above about 30%, passing the limit was not always enough
# Exocytosis inh = LAMP-1 surface exposure blockers, TALL-104 cells – cell-based, flow cytometry, MLPCN library, primary screen | TALL-104 LAMP-1 surface exposure; cells stimulated with thapsigargin and PMA | inhibition, % at 10 µM | 0.66% of 360,000 active | AID 651702, 2012;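 active means inhibition above about 55%, limit read from the data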
# Active calls of the source: *; i = inactive; ? = inconclusive; · = no result given; + = active, no number.
SMILES,Myeloid diff MLP,SENP1 FRET inh,H9c2 protect,Pemphigus Ab inh,HNF4A DNA FP,Exocytosis inh
Cc1cccc(C)c1NC(=O)CN1C(=O)NC(C)(CCc2ccccc2)C1=O (centres undefined),i,1,7,97,6,0
O=C(CCCN1C(=O)/C(=C/c2ccccc2Cl)SC1=S)NNC(=O)c1cccnc1,i,2,-5,102,-1,12
NC(=O)c1nsc(C(=O)N(c2ccccc2F)C(C(=O)NCc2ccccc2)c2ccc(O)cc2)c1N (centres undefined),i,-39,51*,100,0,39
COc1cc(/C=N/NC(=O)c2ccncc2)ccc1OCC(=O)Nc1ccc(C)c(C)c1,i,0,52*,124,7,-18
Clc1ccc(-n2nnc(-c3cccnc3)n2)cc1Cl,+,3,-12,103,1,10
O=[N+]([O-])c1ccc(Cl)c(CN2CCN(c3ncc(Cc4ccccc4)cn3)CC2)c1,i,1,·,·,1,0
O=C(CSc1nc(COc2ccccc2)nc2ccccc12)NC1CCCC1,i,-2,11,100,1,-1
N=c1c2c(-c3ccccc3)c(-c3ccccc3)n(Cc3ccccc3)c2ncn1CCCn1ccnc1,+,-5,-40,115,1,50
Cc1ccc(NC(=O)CN2CCCC2c2cccn2C)c(Br)c1 (centres undefined),i,-2,-9,104,0,-2
COCCOc1ccc(C(F)(F)F)cc1NC(=O)COC(=O)C12CC3CC(CC(O)(C3)C1)C2,i,0,0,111,-2,1
CN(C)S(=O)(=O)c1cc(NC(=O)CSc2ncc(C(F)(F)F)cc2Cl)ccc1Cl,+,1,-5,·,-1,-1
COc1ccc2c(c1)c(C)cc[n+]2Cc1ccccc1,+,-9,-10,93,-1,17
COc1ccc(-c2oc(=O)c3cc(OC)c(OC)cc3c2C#CCCO)cc1,i,-21,66*,94,-2,1
CCOc1ccc(CN(C)C(=O)c2ccc(NC(=O)CC3SC(N4CCCC4)=NC3=O)cc2)cc1 (centres undefined),?,1,-8,·,1,-5
Cc1ccc2nc(N3C(=O)C(O)=C(C(=O)c4ccc(C)o4)C3c3ccc(O)cc3)sc2c1 (centres undefined),+,-43,5,117,16,8
COc1cc(C(=O)N/N=C/c2ccc(OC(=O)c3ccccc3Cl)c(OC)c2)ccc1O,?,4,66*,·,2,13
CCc1nc2ccc(C(=O)NCCc3ccccn3)cn2c1N(C)Cc1ccc(N(C)C)cc1,i,-4,6,·,-2,2
O=C(Nc1ccc2c(c1)OCCO2)C1CCC1,i,1,4,96,68*,-4
O=C1CC(/C=C/c2ccco2)=Nc2ccccc2N1,+,-8,7,103,-8,-4
COCCNC(=O)C1CCCN(Cc2ccc(C)cc2)CC1 (centres undefined),i,-2,2,·,1,-5
CN1CCN([C@H]2CS(=O)(=O)N[C@@H]2COCc2ccccc2)CC1,i,-5,7,·,4,0
Cc1ccc(-c2csc3nc[nH]c(=S)c23)cc1C,i,3,80*,80,3,0
COC(=O)c1ccc(NC(=O)C2CC(=O)N(c3ccc(C)cc3)C2)cc1 (centres undefined),i,1,-13,-25*,3,12
COc1ccccc1CNc1nc(NC(C)C)nc2cc(-c3ccccc3)sc12,+,-1,-14,·,0,42
COc1ccccc1C(=O)NNC(=O)CCCN1C(=O)/C(=C/c2cccs2)SC1=S,i,29,-8,101,40*,2
SMILES,Myeloid diff MLP,SENP1 FRET inh,H9c2 protect,Pemphigus Ab inh,HNF4A DNA FP,Exocytosis inh
O=C1C(=C(O)c2ccccc2)C(=O)c2ccccc21,+,7,-5,85,-2,-3
CCCOc1ccc(/C(O)=C2/C(=O)C(=O)N(c3ccccn3)C2c2ccc(OC)cc2)cc1C (centres undefined),i,22,-4,105,6,-13
CCn1c(SCC(=O)NCC2CCCO2)nnc1-c1ccc(S(=O)(=O)N2CCN(C)CC2)cc1 (centres undefined),i,0,-2,107,3,0
COc1ccc(C(=O)Nc2ccnn2C2CCN(C(=O)C3CCOC3)CC2)cc1 (centres undefined),i,1,1,101,2,0
O=[N+]([O-])c1cccc2cn[nH]c12,+,1,20,100,2,1
Cc1cccc2cc(C#N)c(NCCNS(=O)(=O)c3ccc4c(c3)OCCO4)nc12,+,-66,1,·,1,-1
O=C1CC(NS(=O)(=O)c2cc(F)ccc2F)CN1c1cccc(F)c1 (centres undefined),i,1,0,94,1,2
C[C@@H]1CNC(=O)c2c(C(=O)Nc3ccc(CNC(=O)OC(C)(C)C)cc3)ncn21,i,0,14,·,0,-1
Fc1cc(Cl)cc2ccc(-c3ccccc3)nc12,i,0,-5,·,-1,2
COC(=O)c1cc2ccccc2c(-c2c(OC)c(C(=O)OC)cc3ccccc23)c1OC,+,1,-6,·,2,-4
CCOc1cc(/C=C2\CCC/C(=C\c3cc(Cl)c(O)c(OCC)c3)C2=O)cc(Cl)c1O,+,-11,-15,103,7,82*
CC1(C)Oc2ccc(C(=O)NN)cc2NC1=O,i,1,0,100,-6,-3
CCCCCCN1C=CC(=C/C=C(\C#N)C(=O)OCC)C=C1,i,-22,-1,146,196,-3
CCOc1ccc(/C=N/NC(=O)c2ccc(F)cc2)cc1CN1CC2CC(C1)c1cccc(=O)n1C2 (centres undefined),i,0,4,100,-1,0
CC(=O)Oc1c(C)c(C)c2c(c1C)CC[C@@](C)(CCC[C@H](C)CCC[C@H](C)CCCC(C)C)O2,+,-1,-6,101,4,0
COc1cc(OC)cc(C(=O)NCCC(=O)NCCc2ccc(OC)c(OC)c2)c1,i,0,-7,95,-2,4
Cc1nc2ccccc2c(=O)n1/N=C/c1ccc(N(C)C)cc1,i,0,4,101,-1,-1
CC(C)N1C(=O)S/C(=C/c2ccc3c(c2)n(C)c(=O)n3C)C1=O,i,-7,63*,·,4,0
O=C(C#Cc1ccccc1)c1ccc([N+](=O)[O-])cc1,i,0,-24,107,-1,79*
CCCCN(CC)S(=O)(=O)c1ccc(C(=O)Nc2nnc(CSC)o2)cc1,i,1,15,115,2,1
